High-throughput results as filed in PubChem BioAssay.
Shown are actives, neighbours in structure and some others; about 8.9% of the full set was active somewhere.
MT stabilize HCS = microtubule stabilization, imaging screen; HeLa tubulin immunostaining HCS, 24 h; share of cells brighter than vehicle mean+2SD; % tubulin-high responders, % at 10 µM; 200,000 tested, 0.83% active; AID 2205;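 active = plate Z-score above 3 for both tubulin-high and condensed-nucleus cell shares, with cell loss under 80%, at 10 µM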;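 also: anti alpha tubulin signal scored within the nucleus-defined area of each cell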
Dynein cargo inh = dynein cargo transport inhibition; z-score, hits read low; 220,000 tested, 0.47% active; 3617.4 mouse cells, GR-EGFP nuclear translocation imaging; test concentration mostly 20 µM; stimulated with dexamethasone, 1 µM; active compounds read low; AID 1381;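 active = plate z-score of nuclear minus cytoplasmic receptor signal below a set negative limit, without overly bright fluorescence or cell loss, cut at about -3.5 in these data, passing the limit was not always enough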;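 also: z-score of nuclear minus cytoplasmic ring GR-EGFP intensity difference per well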
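medium = tetracycline-free induction medium containing charcoal-stripped FBS | probe or stimulus = dexamethasone, 1.0 µM final | timing = 48 h induction, then 1 h compound, then 30 min agonist, 37 °C | detection = automated 10x imaging of fixed Hoechst-stained cells | read-out basis = nuclear versus cytoplasmic GR-EGFP signal, averaged per well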
L major viab = inhibitors of Leishmania major promastigote growth | inhibition, % at 10 µM | Leishmania major promastigotes, resazurin fluorescence viability | 200,000 tested, 9% active; in the data active = inhibition above about 50%;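 also: promastigotes grown with compound for 44 hours at 28 °C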
HSV replic up = increases HSV replication in cells; maximum fold increase; AID 1956; 220,000 tested, 0.005% active; HSV replication augmentation in cells, fold increase; in the data active = maximum fold increase above about 1.5; tested in PC3 cells
b-catenin transl = alters nuclear translocation of beta-catenin in HeLa cells | nuclear translocation activity, % at 5 µM | AID 1665 | 190,000 tested, 0.3% active | immunofluorescence imaging;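 active = nuclear translocation activity above 50% at 5 µM, with a well cell count of 50 or more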;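 also: per-cell ratio of nuclear to cytoplasmic median beta-catenin stain intensity; plate controls were DMSO negative control for no effect and GSK-3 inhibitor IX positive control for full effect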
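assay system = human HeLa cells, endogenous beta-catenin | times = compound treatment 24 h, 37°C, 5% CO2 | detection = Anti-beta-catenin immunofluorescence on PFA-fixed, Triton-permeabilized cells, DAPI nuclei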
An asterisk follows results filed as active.

Screening COc1ccc(NC(=O)/C(C#N)=C/C=C/c2ccco2)cc1 returned MT stabilize HCS 24*, Dynein cargo inh 0.22, L major viab 32, HSV replic up inactive and b-catenin transl 43.
CN1C(=O)/C(=C/c2ccccc2OCc2cccc(F)c2)N(C)C1=S was read as MT stabilize HCS 1, Dynein cargo inh -1.2, L major viab 80* and HSV replic up inactive.
For COC(=O)c1[nH]c2ccc(F)cc2c1NC(=O)CCN1CC(C)OC(C)C1 (centres undefined) the results were MT stabilize HCS 3, Dynein cargo inh 1.1, L major viab -2, HSV replic up inactive and b-catenin transl -2.
For Cc1ccsc1C(=O)Nc1nnc(-c2ccco2)o1 the results were MT stabilize HCS 4, Dynein cargo inh -0.33, L major viab 88*, HSV replic up inactive and b-catenin transl -1.
C#CCOCCOCCOCCNc1nc(N2CCN(C(=O)[C@H]([C@@H](C)CC)n3cc([C@@H](N)CC(C)C)nn3)CC2)nc(N2CCN(C(=O)[C@H](Cc3cc4ccccc4[nH]3)n3cc([C@@H](N)Cc4ccc(O)cc4)nn3)CC2)n1 was read as MT stabilize HCS 2, Dynein cargo inh 0.014, L major viab 4 and b-catenin transl 0.
Screening Cc1nonc1OCCNc1ccc([N+](=O)[O-])cc1 returned MT stabilize HCS 8, Dynein cargo inh 0.29, L major viab -7, HSV replic up inactive and b-catenin transl 0.
`COc1ccc(-c2noc(-c3ccccc3C(=O)Nc3cccc(OC)c3)n2)cc1` gave MT stabilize HCS 4, Dynein cargo inh 1.9, L major viab 33, HSV replic up inactive and b-catenin transl -3.
CSc1ccc(C(=S)N2CCN(C(c3ccccc3)c3ccccc3)CC2)cc1 was read as MT stabilize HCS 4, Dynein cargo inh -0.46, L major viab 28 and HSV replic up inactive.
`CCCCNC(=S)N=Nc1c(O)n(Cc2ccccc2)c2ccccc12` gave MT stabilize HCS 4, Dynein cargo inh 1.8, L major viab 9, HSV replic up inactive and b-catenin transl -1.
COc1ccc(/C=N/NC(=O)c2csc(-n3nc(C)cc3C(F)(F)F)n2)cc1 was read as MT stabilize HCS 30*, Dynein cargo inh 1.1, L major viab -3, HSV replic up inactive and b-catenin transl 108*.
For CCNC(=O)C1Cc2ccccc2CN1S(=O)(=O)c1ccc(F)cc1 (centres undefined) the results were Dynein cargo inh 1.6, HSV replic up inactive and b-catenin transl -1.
Screening CC(C)=C1C2C=CC1C(C(=O)Nc1cc(C)ccc1C)C2C(=O)O (centres undefined) returned MT stabilize HCS 4, Dynein cargo inh -0.25, L major viab -6, HSV replic up inactive and b-catenin transl -1.
`O=C(CSc1nc(-c2ccccc2)c(-c2ccccc2)[nH]1)NCCN1C(=O)CSC1=O` gave MT stabilize HCS 19*, Dynein cargo inh -1.4, L major viab -4, HSV replic up inactive and b-catenin transl 7.
Screening COCc1ccc(CN2CCc3c([nH]c4ccccc34)C2C(C)(C)C)o1 (centres undefined) returned MT stabilize HCS 2, Dynein cargo inh -0.81, L major viab 50*, HSV replic up inactive and b-catenin transl -2.
For COc1ccccc1NC(=S)NCCSc1ccc(Cl)cc1 the results were MT stabilize HCS 7, Dynein cargo inh -0.39, L major viab 8, HSV replic up inactive and b-catenin transl 2.
For COc1ccc(C2=NNC(c3cccnc3)=Nc3ccc(OC)cc32)cc1 the results were MT stabilize HCS 13*, Dynein cargo inh -0.52, L major viab 5, HSV replic up inactive and b-catenin transl 0.
`CCCCOc1ccc(CN(C)c2ncnc(N)n2)cc1` gave MT stabilize HCS 23*, Dynein cargo inh 0.19, L major viab 3, HSV replic up inactive and b-catenin transl 27.
`CN1C(CC(=O)c2ccccc2)CCCC1CC(O)c1ccccc1` (centres undefined) gave MT stabilize HCS 1, Dynein cargo inh -0.14, L major viab 90*, HSV replic up inactive and b-catenin transl 3.
`COc1cc(CN(C2CCCCC2)S(=O)(=O)c2ccc(S(=O)(=O)N(C)C3CCCCC3)cc2)cc(OC)c1OC` gave MT stabilize HCS 2, Dynein cargo inh -0.15, L major viab 93*, HSV replic up inactive and b-catenin transl 0.
O=C(c1ccccc1F)N1CCN(Cc2ccccc2F)CC1 was read as MT stabilize HCS 2, Dynein cargo inh 0.88, L major viab -1, HSV replic up inactive and b-catenin transl 5.
Screening COCCCNC(=O)CSc1c2c(nc3ccc(Cl)cc13)CCCC2 returned MT stabilize HCS 3, Dynein cargo inh -0.89, L major viab 25, HSV replic up inactive and b-catenin transl -1.
CC1CCN(C(=S)c2cn(Cc3cccc(F)c3)c3ccccc23)CC1 was read as MT stabilize HCS 4, Dynein cargo inh 1.7, L major viab 67* and HSV replic up inactive.
`COC(=O)c1nc(-n2nc(C)cc2C)ccc1Cl` gave MT stabilize HCS 2, Dynein cargo inh 0.85, L major viab 0, HSV replic up inactive and b-catenin transl 3.
`CC1(C)Cc2nc3sc4c(SCC(=O)NCc5ccccc5)ncnc4c3cc2CO1` gave MT stabilize HCS 35*, Dynein cargo inh -0.012, L major viab -2 and HSV replic up inactive.
`Cc1ccc(-c2cc3c(nn2)-c2ccccc2C3=O)cc1` gave Dynein cargo inh -0.017, HSV replic up inactive and b-catenin transl 0.
For Cc1ccc(NC(=O)c2ccc(NCCc3ccccc3)c([N+](=O)[O-])c2)cc1F the results were MT stabilize HCS 3, Dynein cargo inh -0.036, L major viab 89*, HSV replic up inactive and b-catenin transl -4.
Screening COc1ccc(C(=O)Oc2cc(/C=N/NS(=O)(=O)c3ccccc3)ccc2OC)cc1 returned MT stabilize HCS 2, Dynein cargo inh -0.56, L major viab -1, HSV replic up inactive and b-catenin transl 0.
Screening O=C1CC(SC(=Nc2ccccc2)Nc2ccccc2)C(=O)N1c1ccc(Cl)c(Cl)c1 (centres undefined) returned MT stabilize HCS 3, Dynein cargo inh 3.2, L major viab 66*, HSV replic up inactive and b-catenin transl 0.
`CCN1CCN(c2cc(C)c3cc(NC(=O)c4ccc(OC)c(OC)c4)ccc3n2)CC1` gave MT stabilize HCS 8, Dynein cargo inh -0.66, L major viab 55* and HSV replic up inactive.
CCOC(=O)c1c(C)n(-c2ccc(C)cc2)c2ccc(OCC(O)CNCCCO)cc12 (centres undefined) was read as MT stabilize HCS 3, Dynein cargo inh 3.5, L major viab 80*, HSV replic up inactive and b-catenin transl 5.
`COCC(=O)Nc1ccccc1-c1ccccc1` gave MT stabilize HCS 4, Dynein cargo inh 1.5, L major viab -3, HSV replic up inactive and b-catenin transl -4.
